Converted amounts (≈) assume the structure as drawn. The source made the active and inactive calls. No cut-off for these calls is given here.
Key:
[1] = biological target: T1, Vasopressin V2 receptor (Homo sapiens, UniProt P30518); assay: Agonist activity at human vasopressin V2 receptor expressed in HEK293 cells assessed as increase in intracellular cAMP level by CRE-luciferase reporter gene assay; assay type: functional, cell-based
Procedure, shortened: (§1)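 HEK293 cells grown to 70-80% confluency, transiently transfected with receptor plus pGL4 CRE-Luc reporter, incubated 24 h at 37 °C/5% CO2, plated at 10000 cells/well, a further 24 h. Compounds in 0.5 log serial dilutions in duplicate, final DMSO 0.1%. Luciferase read by luminescence after 5 h at 37 °C, expressed as % of 100 nM AVP control. 4-parameter logistic fit gave EC50, reported as geometric mean ± SD.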

[2] = test system: Rattus norvegicus; assay: Antidiuretic effect in Long-Evans Brattleboro rat model assessed as inhibition of urine production at 1 mg/kg, po after 1 hr relative to control; assay type: functional
Procedure, shortened: (§2)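 Brattleboro rats (Long-Evans hooded strain lacking circulating AVP, diabetes insipidus model) dosed orally in carboxymethyl cellulose. Voided urine collected and measured over 1 h periods and compared with vehicle-treated animals. At least six animals per group, data as means.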

[3] = biological target: Vasopressin V2 receptor (Rattus norvegicus, UniProt Q00788); assay: Agonist activity at rat vasopressin V2 receptor expressed in HEK293 cells assessed as increase in intracellular cAMP level by CRE-luciferase reporter gene assay; assay type: functional, cell-based; procedure, shortened: as §1
Sequence of Vasopressin V2 receptor (Rattus norvegicus, UniProt Q00788) (Q00788 whole entry): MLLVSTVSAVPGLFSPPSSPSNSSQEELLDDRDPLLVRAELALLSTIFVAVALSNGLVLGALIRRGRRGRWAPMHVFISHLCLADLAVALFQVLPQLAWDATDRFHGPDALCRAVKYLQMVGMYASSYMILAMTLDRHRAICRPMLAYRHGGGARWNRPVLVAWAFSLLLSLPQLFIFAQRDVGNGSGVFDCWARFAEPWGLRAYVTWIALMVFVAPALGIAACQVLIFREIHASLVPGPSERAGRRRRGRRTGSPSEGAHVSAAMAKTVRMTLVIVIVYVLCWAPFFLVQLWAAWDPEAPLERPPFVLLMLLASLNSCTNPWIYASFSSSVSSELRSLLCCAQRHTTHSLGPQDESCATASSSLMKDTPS

[4] = test system: Rattus norvegicus; assay: Antidiuretic effect in Long-Evans Brattleboro rat model assessed as inhibition of urine production at 1 mg/kg, po in methylcellulose after 5 hrs; assay type: functional, organism-based; design: dose 1 mg/kg
[5] = biological target: T2, Oxytocin receptor (Homo sapiens, UniProt P30559); assay: Binding affinity to oxytocin receptor
T2 sequence (P30559 whole entry): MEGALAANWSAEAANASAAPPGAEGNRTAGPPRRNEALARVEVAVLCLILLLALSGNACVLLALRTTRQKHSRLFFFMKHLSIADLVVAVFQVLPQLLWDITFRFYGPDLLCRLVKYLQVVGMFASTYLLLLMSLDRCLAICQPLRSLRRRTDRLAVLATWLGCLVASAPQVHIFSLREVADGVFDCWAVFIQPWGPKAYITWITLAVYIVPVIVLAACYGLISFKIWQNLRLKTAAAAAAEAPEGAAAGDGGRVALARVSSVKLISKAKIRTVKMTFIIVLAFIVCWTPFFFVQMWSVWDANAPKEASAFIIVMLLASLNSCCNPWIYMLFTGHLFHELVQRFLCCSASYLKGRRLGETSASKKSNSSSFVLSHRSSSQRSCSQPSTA

[6] = biological target: T1, Vasopressin V2 receptor; assay: Binding affinity to human vasopressin V2 receptor expressed in HEK293 cells by radioligand binding assay; assay type: cell-based
[7] = biological target: T1, Vasopressin V2 receptor; assay: Agonist activity at human vasopressin V2 receptor expressed in HEK293 cells assessed as increase in intracellular cAMP level by CRE-luciferase reporter gene assay relative to arginine vasopressin; assay type: functional, cell-based; procedure, shortened: as §1
[8] = biological target: Vasopressin V1a receptor (Homo sapiens) (UniProt P37288); assay: Agonist activity at human vasopressin V1a receptor upto 10 uM by reporter gene assay; assay type: functional; procedure, shortened: as §1
Sequence of Vasopressin V1a receptor (Homo sapiens) (P37288 whole entry, looked up): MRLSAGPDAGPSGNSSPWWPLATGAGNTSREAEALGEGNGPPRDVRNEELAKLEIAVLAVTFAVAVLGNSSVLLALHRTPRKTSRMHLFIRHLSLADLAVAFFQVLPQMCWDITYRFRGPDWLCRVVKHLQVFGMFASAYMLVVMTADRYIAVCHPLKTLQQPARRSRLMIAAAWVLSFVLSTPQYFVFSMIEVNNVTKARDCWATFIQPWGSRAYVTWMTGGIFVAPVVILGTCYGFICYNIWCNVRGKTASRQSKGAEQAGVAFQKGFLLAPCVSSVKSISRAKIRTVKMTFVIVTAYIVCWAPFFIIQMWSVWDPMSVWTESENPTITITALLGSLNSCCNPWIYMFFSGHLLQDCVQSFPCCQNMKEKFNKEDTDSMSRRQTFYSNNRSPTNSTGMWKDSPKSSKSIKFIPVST

[9] = biological target: T3, Vasopressin V1b receptor (Homo sapiens) (UniProt P47901); assay: Agonist activity at human vasopressin V1b receptor upto 10 uM by reporter gene assay; assay type: functional; procedure, shortened: as §1
T3 sequence (whole entry): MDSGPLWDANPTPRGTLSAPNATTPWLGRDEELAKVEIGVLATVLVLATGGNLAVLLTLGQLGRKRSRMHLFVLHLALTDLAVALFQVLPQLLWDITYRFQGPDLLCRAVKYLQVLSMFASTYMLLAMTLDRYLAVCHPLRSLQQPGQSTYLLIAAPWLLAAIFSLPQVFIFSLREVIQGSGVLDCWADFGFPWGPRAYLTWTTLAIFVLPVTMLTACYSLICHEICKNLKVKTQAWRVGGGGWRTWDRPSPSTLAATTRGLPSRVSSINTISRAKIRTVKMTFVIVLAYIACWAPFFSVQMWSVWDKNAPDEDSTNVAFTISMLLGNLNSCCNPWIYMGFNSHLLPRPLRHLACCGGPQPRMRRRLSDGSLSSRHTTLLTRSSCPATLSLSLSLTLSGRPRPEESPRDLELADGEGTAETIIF

[10] = test system: Rattus norvegicus; assay: Antidiuretic effect in Long-Evans Brattleboro rat model assessed as inhibition of urine production at 3 mg/kg, po after 2 hrs; assay type: functional, organism-based; design: dose 3 mg/kg; procedure, shortened: as §2
[11] = biological target: Vasopressin V2 receptor (Rattus norvegicus) (UniProt Q00788); assay: Agonist activity at rat vasopressin V2 receptor expressed in HEK293 cells assessed as increase in intracellular cAMP level by CRE-luciferase reporter gene assay relative to arginine vasopressin
Sequence of Vasopressin V2 receptor (Rattus norvegicus) (Q00788 whole entry, looked up): as the sequence (Q00788 whole entry) above

[12] = Aqueous solubility of the compound; assay type: physicochemical; conditions: water (aqueous)
[13] = test system: Rattus norvegicus; assay: Antidiuretic effect in Long-Evans Brattleboro rat model assessed as inhibition of urine production at 1 mg/kg, po after 1 to 2 hrs; assay type: functional, organism-based; design: dose 1 mg/kg; procedure, shortened: as §2

T1 sequence (P30518 whole entry): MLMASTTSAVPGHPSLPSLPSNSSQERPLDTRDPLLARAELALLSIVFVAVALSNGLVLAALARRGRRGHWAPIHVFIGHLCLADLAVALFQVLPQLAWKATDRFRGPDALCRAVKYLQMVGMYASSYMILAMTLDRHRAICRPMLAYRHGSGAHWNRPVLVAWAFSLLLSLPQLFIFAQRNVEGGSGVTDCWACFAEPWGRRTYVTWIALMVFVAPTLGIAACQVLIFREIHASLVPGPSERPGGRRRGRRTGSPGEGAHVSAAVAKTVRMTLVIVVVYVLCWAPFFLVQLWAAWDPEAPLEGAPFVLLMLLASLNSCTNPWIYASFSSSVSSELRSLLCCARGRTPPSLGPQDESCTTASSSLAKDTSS

Compound | EC50 [1] | other results
Cc1cc(C(=O)N2CCCCc3ccccc32)ccc1CNC(=O)NCC(=O)N1CCCCC1 | 150 nM | 
Cc1cc(C(=O)N2CCCCc3ccccc32)ccc1CNC(=O)NCC(=O)OC(C)(C)C | 120 nM | 
COc1cc(CNC(=O)Nc2c(F)cccc2F)ccc1C(=O)N1CCCCc2ccccc21 | 110 nM | 
Cc1cc(C(=O)N2CCCCc3ccccc32)ccc1CNC(=O)N1CCC[C@@H]1C(=O)N(C)C | 380 nM | 
Cc1cc(C(=O)N2CCCC(O)c3ccccc32)ccc1CNC(=O)N1CCC[C@H]1C(=O)N(C)C (stereo partly specified) | 230 nM | 
Cc1cc(C(=O)N2CCCCc3ccccc32)ccc1CNC(=O)NCC(=O)OC(C)C | 140 nM | 
Cc1cc(C(=O)N2CCCCc3ccccc32)ccc1CNC(=O)NCC(=O)Oc1ccccc1 | 820 nM | 
Cc1cc(C(=O)N2CCCCc3ccccc32)ccc1CNC(=O)Nc1ccccc1 | 130 nM | 
O=C(NCc1ccc(C(=O)N2CCCCc3ccccc32)c(F)c1)Nc1c(F)cccc1F | 180 nM | 
Cc1cc(C(=O)N2CCCCc3ccccc32)ccc1CNC(=O)N1CCC[C@H]1C(=O)OC(C)C | 950 nM | 
Cc1cc(C(=O)N2CCc3cccn3-c3ccccc32)ccc1CNC(=O)N1CCC[C@H]1C(=O)N(C)C | 140 nM | 
Cc1cc(C(=O)N2CCCCc3ccccc32)ccc1CNC(=O)NCC(N)=O | 210 nM | 
Cc1cc(C(=O)N2CCCCc3ccccc32)ccc1CNC(=O)N1CCC[C@H]1C(=O)O | 680 nM | 
Cc1cc(C(=O)N2CCCCc3ccccc32)ccc1CNC(=O)N1CCC[C@H]1C(=O)OC(C)(C)C | 390 nM | 
Cc1cc(C(=O)N2CCCCc3ccccc32)ccc1CNC(=O)NCC(=O)O | 180 nM | 
Cc1cc(C(=O)N2CCCCc3ccccc32)ccc1CNC(=O)NCC(=O)NCc1ccccc1 | 270 nM | 
Cc1cc(C(=O)N2CCCOc3ccccc32)ccc1CNC(=O)N1CCC[C@H]1C(=O)N(C)C | 1000 nM | 
Cc1cc(C(=O)N2CCCCc3ccccc32)ccc1CNC(=O)Nc1ccc[nH]c1=O | 140 nM | 
Cc1cc(C(=O)N2CCCCc3ccccc32)ccc1CNC(=O)NCC(=O)OCc1ccccc1 | 730 nM | 
CCN(CC)C(=O)[C@@H]1CCCN1C(=O)NCc1ccc(C(=O)N2CCCCc3ccccc32)cc1C | 350 nM | 
Cc1cc(C(=O)N2CCCC(C)c3ccccc32)ccc1CNC(=O)N1CCC[C@H]1C(=O)N(C)C (stereo partly specified) | 220 nM | 
Cc1cc(C(=O)N2CCCC(F)(F)c3ccccc32)ccc1CNC(=O)N1CCC[C@H]1C(=O)N(C)C | 1700 nM | 
Cc1cc(C(=O)N2Cc3cccn3Cc3ccccc32)ccc1CNC(=O)N1CCC[C@H]1C(=O)N(C)C | 120 nM | 
CCOC(=O)CNC(=O)NCc1ccc(C(=O)N2CCCCc3ccccc32)cc1C | 140 nM | 

Now those with a lower EC50 [1], led by results:

EC50 [1] | Compound | other results
4.7 nM | CO[C@@H]1C[C@@H](C(=O)N(C)C)N(C(=O)NCc2ccc(C(=O)N3CCCCc4ccccc43)cc2C)C1 | inhibition in vivo at 1 mg/kg [2]: 84%; EC50 [3]: 65 nM
2.1 nM | Cc1cc(C(=O)N2CCCCc3ccccc32)ccc1CNC(=O)Nc1c(F)cccc1F | inhibition in vivo at 1 mg/kg [2]: 0%; Activity [4]: inactive; Ki [5]: > 10 µM; Ki [6]: 200 nM; EC50 [3]: 13 nM
10 nM | CCc1cc(C(=O)N2CCCCc3ccccc32)ccc1CNC(=O)Nc1c(F)cccc1F | 
24 nM | Cc1cc(C(=O)N2CCCCc3ccccc32)ccc1CNC(=O)N1CCC[C@H]1C(=O)N(C)C [FEDOVAPAGON] | inhibition in vivo at 1 mg/kg [2]: 81%; Efficacy [7]: 100%; Activity [8]: inactive; Activity [9]: inactive; Ki [5]: > 10 µM; Ki [6]: 2000 nM; Activity [10]: Active; EC50 [3]: 150 nM
46 nM | Cc1cc(C(=O)N2CCCCc3ccccc32)ccc1CNC(=O)N1C[C@H](OC(C)(C)C)C[C@H]1C(=O)N(C)C | 
47 nM | O=C(NCc1ccc(C(=O)N2CCCCc3ccccc32)cc1)Nc1c(F)cccc1F | Ki [5]: > 10 µM; Activity [11]: 30%
50 nM | Cc1cc(C(=O)N2CCCCc3ccccc32)ccc1CNC(=O)N1CC(F)(F)C[C@H]1C(=O)N(C)C | 
40 nM | O=C(NCc1ccc(C(=O)N2CCCCc3ccccc32)c(Cl)c1)Nc1c(F)cccc1F | 
10 nM | Cc1cc(C(=O)N2CCCCc3ccccc32)ccc1CNC(=O)N1C[C@H](OCc2ccccc2)C[C@H]1C(=O)N(C)C | 
58 nM | Cc1cc(C(=O)N2CCCCc3ccccc32)ccc1CNC(=O)NCC(=O)N(C)C | inhibition in vivo at 1 mg/kg [2]: 82%; solubility [12]: 177 µg/mL (≈ 419 µM); Activity [13]: Active; EC50 [3]: 50 nM
100 nM | COC(=O)[C@@H]1CCCN1C(=O)NCc1ccc(C(=O)N2CCCCc3ccccc32)cc1C | 
100 nM | Cc1cc(C(=O)N2CCCCc3ccccc32)ccc1CNC(=O)NCC(=O)N1CCCC1 | 
2.3 nM | Cc1cc(C(=O)N2CCCCc3ccccc32)ccc1CNC(=O)N1C[C@H](O)C[C@H]1C(=O)N(C)C | inhibition in vivo at 1 mg/kg [2]: 68%; EC50 [3]: 41 nM
37 nM | COC(=O)CNC(=O)NCc1ccc(C(=O)N2CCCCc3ccccc32)cc1C | 
20 nM | COC1(OC)C[C@@H](C(=O)N(C)C)N(C(=O)NCc2ccc(C(=O)N3CCCCc4ccccc43)cc2C)C1 | 
4.3 nM | CCO[C@@H]1C[C@@H](C(=O)N(C)C)N(C(=O)NCc2ccc(C(=O)N3CCCCc4ccccc43)cc2C)C1 | inhibition in vivo at 1 mg/kg [2]: 60%; EC50 [3]: 15 nM
27 nM | Cc1cc(C(=O)N2CCCCc3ccccc32)ccc1CNC(=O)N1CC(=O)C[C@H]1C(=O)N(C)C | 
30 nM | Cc1cc(C(=O)N2CCCCc3ccccc32)ccc1CNC(=O)Nc1ccccc1F | 
< 1 nM | Cc1ccn(-c2ccc(C(=O)N3Cc4cccn4Cc4ccccc43)c(Cl)c2)n1 | 
3.2 nM | Cc1cc(C(=O)N2CCCCc3ccccc32)ccc1CNC(=O)N1CCC[C@H]1C(=S)N(C)C | 
84 nM | Cc1cc(C(=O)N2CCc3ccccc3-c3ccccc32)ccc1CNC(=O)N1CCC[C@H]1C(=O)N(C)C | 
82 nM | Cc1cc(C(=O)N2CCCCc3ccccc32)cc(C)c1CNC(=O)Nc1c(F)cccc1F | 

Reference: ChEMBL document CHEMBL1151753, “New benzylureas as a novel series of potent, nonpeptidic vasopressin V2 receptor agonists” (J Med Chem, 2008)
